We go through two compounds from publication PMC4488387 (Nature methods, 2015).

For test [1], the target named is T1, Nluc-A1 receptor (Homo sapiens, UniProt P30542).
T1 sequence (P30542 2-326 limits assumed): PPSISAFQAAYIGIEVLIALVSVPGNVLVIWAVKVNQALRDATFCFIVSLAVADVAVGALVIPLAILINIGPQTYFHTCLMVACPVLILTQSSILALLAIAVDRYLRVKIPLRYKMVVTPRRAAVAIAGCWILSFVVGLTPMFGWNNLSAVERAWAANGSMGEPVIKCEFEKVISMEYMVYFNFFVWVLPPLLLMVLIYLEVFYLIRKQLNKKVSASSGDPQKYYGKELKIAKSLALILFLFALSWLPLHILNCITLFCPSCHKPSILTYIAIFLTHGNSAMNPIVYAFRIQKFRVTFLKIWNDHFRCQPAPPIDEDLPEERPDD
Put plainly: NanoBRET saturation binding, HEK293 cells stably expressing Nluc-A1. The conditions noted are these: Nluc-A1, concentrations up to 500 nM, non-specific 1 μM DPCPX.

Test [2] concerns the target T1, Nluc-A1 receptor. In words: NanoBRET association kinetics of CA200645 binding. Particulars: read-out: KD from kinetics (koff/kon); Nluc-A1, room temperature, 60 min, n=3. A digest of the protocol: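 Stable single-cell-cloned HEK293 Nluc-A1 cells were seeded 24 h ahead. Medium was replaced with HBSS containing 10 uM furimazine and equilibrated 15 min in the reader. The fluorescent ligand was then added at several concentrations, and each well was read once per min for 60 min.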

For the compound `COc1ccc(-n2nc3c(NC(=O)CCC(=O)NCCOCCOCCNC(=O)CCCCCNC(=O)COc4ccc(/C=C/C5=[N+]6C(=Cc7ccc(-c8cccs8)n7[B-]6(F)F)C=C5)cc4)nc4ccccc4n3c2=O)cc1` [AV039], at Nluc-A1 receptor [1], the “saturable specific BRET signal” value is “did not detect a saturable specific BRET signal”.
As to CA200645, on Nluc-A1 receptor [2], the Kd came out at 0.0204 ± 0.0069 µM.
